From PubChem
Sampled rows, rich in hits. Any-hit rate of the full collection: about 2.1%.
CCR6 antagonist: blocks CCL20-driven beta-arrestin recruitment at human CCR6. P51684. CHO-K1 CCR6 PathHunter beta-arrestin, luminescence, CCL20-stimulated. inhibition, % at 20 µM. hit rate 0.49% among 340,000;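 active means compounds whose inhibition of the agonist-driven luminescence signal at 20 µM reaches about 50%, limit read from the data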;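 further: cells stimulated with CCL20 at 14 nM final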
m5-HT2A agonist: activates the mouse 5-HT2A serotonin receptor. P35363. CHO-K1 mHTR2A beta-arrestin complementation, luminescence; percent of 30 µM serotonin response. activation, % at 7.6 µM. hit rate 0.66% among 360,000. AID 624169;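 active means activation above a run cutoff, the mean activation of all tested compounds plus 3 SD, cut at about 14% in these data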
CXCR6 block: blocks human CXCR6 beta-arrestin recruitment; O00574; CHO-K1 PathHunter CXCR6 beta-arrestin, luminescence; inhibition, % at 20 µM; hit rate 0.36% among 360,000; AID 602244; in the data active means inhibition above about 34%, passing the limit was not always enough;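 further: antagonist mode with CXCL16 agonist at 10 nM final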
Target sequence (O00574 whole entry, looked up): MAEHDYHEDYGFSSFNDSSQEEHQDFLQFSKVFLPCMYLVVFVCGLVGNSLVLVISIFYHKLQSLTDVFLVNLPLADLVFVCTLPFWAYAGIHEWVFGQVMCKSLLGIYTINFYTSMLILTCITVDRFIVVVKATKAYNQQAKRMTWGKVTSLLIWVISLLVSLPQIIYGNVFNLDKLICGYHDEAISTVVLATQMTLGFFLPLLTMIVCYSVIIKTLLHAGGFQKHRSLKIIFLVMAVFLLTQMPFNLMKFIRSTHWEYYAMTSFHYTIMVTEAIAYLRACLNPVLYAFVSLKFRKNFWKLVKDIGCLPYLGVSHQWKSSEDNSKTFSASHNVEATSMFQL
EBI2 antag: EBI2 (human) antagonism; P32249; EBI2 beta-arrestin recruitment, luminescence, 7a,25-OHC stimulated; AID 651636; inhibition, % at 5 µM; hit rate 0.81% among 360,000; in the data active means inhibition above about 38%;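 further: enzyme fragment complementation signal reports receptor beta-arrestin coupling in cells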
APJ agonist: activates the human apelin receptor APJ; AID 2520; P35414; hit rate 0.11% among 330,000; CHO-K1 APJ PathHunter beta-arrestin, luminescence; 0% DMSO wells, 100% apelin; activation, % at 20 µM;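 active means activation more than six SD over the plate average, tested at 20 µM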
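Material: CHO-K1 APJ beta-arrestin complementation cell line; Input: cell density 1000 per well; Incubation: compound stimulation 90 min at 25 °C, detection 60 min; Signal: luminescence from split beta-galactosidase complementation, Galacton Star/Emerald II substrate; Controls: DMSO-only wells as negative, 10 nM Apelin-13 as positive control.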
APJ antag: blocks the human apelin receptor APJ. P35414. CHO-K1 APJ beta-arrestin complementation, luminescence. inhibition, % at 20 µM. hit rate 0.32% among 330,000;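 active means inhibition above about 40% at 20 µM, limit read from the data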;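 further: cells challenged with 10 nM apelin-13 agonist together with compound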
EBI2 conf: confirmation of human EBI2 receptor antagonists; AID 651997; inhibition, % at 5 µM; hit rate 29% among 2,400; EBI2 beta-arrestin luminescence, 7a,25-OHC antagonism; shares compounds with EBI2 antag;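 active means inhibition of at least 50%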
EBI2 ag: activates EBI2, counter-screen for EBI2 antagonists; shares compounds with EBI2 antag; EBI2-expressing cells, agonist mode, luminescence, 60 min; 0% vehicle, 100% 7α,25-dihydroxycholesterol control; activation, % at 5 µM; 2,400 tested, under 10 active;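 active means activation of at least 50%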
bGal counter: counter-screen for EBI2 antagonists: E. coli beta-galactosidase inhibition | purified beta-galactosidase, luminescent Galacton Star, 15 min | inhibition, % at 5 µM | hit rate 1% among 2,400 | shares compounds with EBI2 antag | AID 652176;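 active means replicate-average signal at least 3 plate SD below neutral wells, shown as high inhibition, flagging enzyme-inhibiting false positives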;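 further: higher means stronger loss of beta-gal luminescence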
A number is an active result.

How did COc1ccccc1N1CCN(S(=O)(=O)CCNC(=O)COc2ccccc2)CC1 do in these assays?
m5-HT2A agonist: inactive; CXCR6 block: inactive; EBI2 antag: 68.5; EBI2 conf: inactive; EBI2 ag: inactive; bGal counter: inactive

What do the screens show for `O=C(Oc1ccc(-c2cnc3ccccc3n2)cc1)c1cc([N+](=O)[O-])ccc1Cl`?
CCR6 antagonist: inactive; m5-HT2A agonist: inactive; CXCR6 block: inactive; EBI2 antag: 54.7; APJ agonist: inactive; APJ antag: inactive; EBI2 conf: inactive; EBI2 ag: inactive; bGal counter: inactive

How did CC(NC(=O)CCC(=O)N1CCCCCC1)c1ccccc1 (configuration not stated) do in these assays?
CCR6 antagonist: inactive; m5-HT2A agonist: inactive; CXCR6 block: inactive; EBI2 antag: inactive; APJ agonist: inactive; APJ antag: inactive

What do the screens show for `COc1ccc2cc(C(=O)N3CCN(c4ccccc4F)CC3)[nH]c2c1`?
CCR6 antagonist: inactive; m5-HT2A agonist: inactive; CXCR6 block: inactive; EBI2 antag: 65.5; APJ agonist: inactive; APJ antag: inactive; EBI2 conf: 57.7; EBI2 ag: inactive; bGal counter: inactive

How did Cc1cc(C(=O)COc2ccc(Cl)cc2Br)c(C)n1C do in these assays?
CCR6 antagonist: inactive; m5-HT2A agonist: inactive; CXCR6 block: inactive; EBI2 antag: inactive; APJ agonist: inactive; APJ antag: inactive

What do the screens show for `CCc1ccc2oc(C(=O)N3CCN(C)CC3)cc(=O)c2c1`?
CCR6 antagonist: inactive; m5-HT2A agonist: inactive; CXCR6 block: inactive; EBI2 antag: 45; APJ agonist: inactive; APJ antag: inactive; EBI2 conf: inactive; EBI2 ag: inactive; bGal counter: inactive

Results for COc1ccc(OCC(O)CN2CCC(CN3C(=O)c4cccc5cccc(c45)C3=O)CC2)cc1 (configuration not stated) ?
CCR6 antagonist: inactive; m5-HT2A agonist: inactive; CXCR6 block: inactive; EBI2 antag: 43.7; APJ agonist: inactive; APJ antag: inactive; EBI2 conf: inactive; EBI2 ag: inactive; bGal counter: inactive

How did Cc1cc(=O)[nH]c(SCC(=O)/C=C2\N(C)c3ccccc3C2(C)C)n1 do in these assays?
CCR6 antagonist: inactive; m5-HT2A agonist: inactive; CXCR6 block: inactive; EBI2 antag: inactive; APJ agonist: inactive; APJ antag: inactive

How did Cc1cccc(NC(=O)C2CCN(C(=O)c3ccc(Cl)cc3)CC2)n1 do in these assays?
CCR6 antagonist: inactive; m5-HT2A agonist: inactive; CXCR6 block: inactive; EBI2 antag: 46; APJ agonist: inactive; APJ antag: inactive; EBI2 conf: inactive; EBI2 ag: inactive; bGal counter: inactive

What do the screens show for `Nc1ccc(N(CCO)CCO)cc1`?
CCR6 antagonist: inactive; m5-HT2A agonist: inactive; CXCR6 block: inactive; EBI2 antag: inactive; APJ agonist: inactive; APJ antag: inactive

Results for O=C(CCSCCc1ccccn1)Nc1ccccn1 ?
CCR6 antagonist: inactive; m5-HT2A agonist: inactive; CXCR6 block: inactive; EBI2 antag: inactive; APJ agonist: inactive; APJ antag: inactive

Results for COc1ccc(NC(=O)C2CCN(C(=O)Nc3ccc(C)cc3)CC2)cc1OC ?
CCR6 antagonist: inactive; m5-HT2A agonist: inactive; CXCR6 block: inactive; EBI2 antag: inactive; APJ agonist: inactive; APJ antag: inactive

How did O=C(NC(=S)NCc1ccccc1)c1ccccc1F do in these assays?
CCR6 antagonist: inactive; m5-HT2A agonist: inactive; CXCR6 block: inactive; EBI2 antag: inactive; APJ agonist: inactive; APJ antag: inactive

What do the screens show for `CCc1cccc2c(C(=O)CSc3nncn3-c3ccc(OC)cc3)c[nH]c12`?
CCR6 antagonist: inactive; m5-HT2A agonist: inactive; CXCR6 block: inactive; EBI2 antag: inactive; APJ agonist: inactive; APJ antag: inactive
